Test results as given in publication PMC11659308 (Communications Chemistry, 2024).
Peptide text beside a SMILES is read from it.

Assays:
[1] = Asn-Gly isomerisation kinetics followed by time-dependent 1D 1H-NMR; assay type: physicochemical; conditions: for k2 (Suc→β-Asp) / k3 (Suc→α-Asp) / t1/2, half-life of the Asn species: 1H-NMR time course, 50 mM Na2HPO4 buffer; for k2 (Suc→β-Asp) / k3 (Suc→α-Asp): COPASI fit; for t1/2, half-life of the Asn species: chemical stability
Summary of the method: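 Acetylated Asn-Gly-Xxx-Ala amide tetrapeptide (~1 mg) in 50 mM (final) Na2HPO4 with D2O and DSS/NaN3. pH set with 0.1 M HCl/NaOH. Heated samples sonicated 1 min. 1D 1H spectra at 5–120 min and beyond, until reactant fell below ~10%. COSY/TOCSY assignment. Relative integrals fitted to Asn→Suc (irreversible), Suc⇌β-Asp and Suc⇌α-Asp kinetic model.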

[2] = estimated; cited from earlier work
[3] = native versus reduced and unfolded forms; cited from earlier work

With `CC(=O)N[C@@H](CC(N)=O)C(=O)NCC(=O)N[C@@H](CCCCN)C(=O)N[C@@H](C)C(N)=O` [-NGKA-] (Ac-NGKA-NH2) the “k2 (Suc→β-Asp)” value ([1]; pH 7.4, 28 °C) was 0.334 h⁻¹, the “k3 (Suc→α-Asp)” value ([1]; pH 7.4, 28 °C) was 0.174 h⁻¹ and the “k2 (Suc→β-Asp)” value ([1]; pH 7.4, 37 °C) was 0.643 h⁻¹. The “k3 (Suc→α-Asp)” value ([1]; pH 7.4, 37 °C) was 0.255 h⁻¹, the “k2 (Suc→β-Asp)” value ([1]; pH 7.4, 46 °C) was 2.30 h⁻¹ and the “k3 (Suc→α-Asp)” value ([1]; pH 7.4, 46 °C) was 1.150 h⁻¹. The “k2 (Suc→β-Asp)” value ([1]; pH 7.4, 55 °C) was 4.00 h⁻¹, the “k3 (Suc→α-Asp)” value ([1]; pH 7.4, 55 °C) was 0.134 h⁻¹ and the “t1/2, half-life of the Asn species” value ([1]; pH 7.4, 28 °C) was 76.6 h. For the same molecule, the “t1/2, half-life of the Asn species” value ([1]; pH 7.4, 37 °C) was 19.1 h, the “t1/2, half-life of the Asn species” value ([1]; pH 7.4, 46 °C) was 9.4 h and the “t1/2, half-life of the Asn species” value ([1]; pH 7.4, 55 °C) was 3.0 h. The “activation Gibbs free energy of the rate-determining initial step (succinimide formation), ∆G‡(1)” value ([1]; pH 7.4, Arrhenius, slope of ln k1 vs 1/T (28-55 °C)) was 87.3 kJ/mol and the “change in Gibbs free energy of the β-Asp formation step, ∆G‡(2)” value ([1]; pH 7.4, Arrhenius, slope of ln k2 vs 1/T (28-55 °C)) was 85.9 kJ/mol.

For `CNC(C)=O` [N-methylacetamide], the “pKa, deprotonation of the amide group” value [2] is given as 18.

B1: native ribonuclease A: native ribonuclease A, compared with its reduced and unfolded forms (protein, UniProt P61823 27-150, looked up)
Ribonuclease pancreatic: KETAAAKFERQHMDSSTSAASSSNYCNQMMKSRNLTKDRCKPVNTFVHESLADVQAVCSQKNVACKNGQTNCYQSYSTMSITDCRETGSSKYPNCAYKTTQANKHIIVACEGNPYVPVHFDASV
In the case of B1, the “times less prone to asparagine isomerisation than its reduced and unfolded forms” value [3] is listed as ~ 30 times.
